In ChEMBL document CHEMBL1144823, “Blood-brain barrier penetration by two dermorphin tetrapeptide analogues: role of lipophilicity vs structural flexibility” (J Med Chem, 2008):
The source made the active and inactive calls. Where a SMILES comes first, the peptide text is derived from it. [ ]: non-standard residue; d: D form. dNMeA = CN[C@H](C)C(=O)O; Sar = CNCC(=O)O

What was measured:
Mu-type opioid receptor [1] = target: Mu-type opioid receptor (Rattus norvegicus, UniProt P33535); test: Displacement of [3H]naloxone from mu opioid receptor in rat brain membrane; type: cell membranes
Mu-type opioid receptor (Rattus norvegicus, UniProt P33535), sequence (P33535 whole entry): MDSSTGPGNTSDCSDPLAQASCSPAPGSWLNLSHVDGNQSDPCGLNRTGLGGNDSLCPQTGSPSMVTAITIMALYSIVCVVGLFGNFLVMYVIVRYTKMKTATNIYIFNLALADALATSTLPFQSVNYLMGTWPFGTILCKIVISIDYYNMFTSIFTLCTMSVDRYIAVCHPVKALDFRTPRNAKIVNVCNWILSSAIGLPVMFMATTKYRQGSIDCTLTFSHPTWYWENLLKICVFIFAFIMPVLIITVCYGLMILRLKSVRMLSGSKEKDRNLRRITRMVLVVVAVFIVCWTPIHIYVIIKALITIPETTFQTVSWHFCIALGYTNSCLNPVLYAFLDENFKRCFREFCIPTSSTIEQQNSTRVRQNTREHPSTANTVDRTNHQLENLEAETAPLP
How it was run: (§1)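 Competitive displacement on rat brain membranes: [³H]naloxone for mu sites and [³H]deltorphin II for delta sites, giving IC50 values. Selectivity is expressed as IC50(mu)/IC50(delta).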

Rattus norvegicus = organism: Rattus norvegicus; test: Ratio of IC50 for mu opioid receptor in rat brain to IC50 for delta opioid receptor in rat brain; type: tissue-based; how it was run: as §1
Mu-type opioid receptor [2] = target: Mu-type opioid receptor (Cavia porcellus, UniProt P97266); test: Agonist activity at mu opioid receptor in guinea pig ileum; type: functional, tissue-based
Mu-type opioid receptor (Cavia porcellus, UniProt P97266), sequence (P97266 whole entry): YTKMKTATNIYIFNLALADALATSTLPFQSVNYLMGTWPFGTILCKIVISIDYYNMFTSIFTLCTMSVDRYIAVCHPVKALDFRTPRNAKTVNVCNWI
How it was run: (§2)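 Isolated guinea pig ileum and mouse vas deferens preparations. A [Leu⁵]enkephalin standard dose–response curve was run for each ileum and vas preparation. Compound IC50 values were normalized to that standard by a published procedure.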

[3] = target: Delta-type opioid receptor (Rattus norvegicus, UniProt P33533); test: Displacement of [3H]deltorphin2 from delta opioid receptor in rat brain membrane; type: cell membranes; how it was run: as §1
Delta-type opioid receptor (Rattus norvegicus, UniProt P33533), sequence (P33533 whole entry): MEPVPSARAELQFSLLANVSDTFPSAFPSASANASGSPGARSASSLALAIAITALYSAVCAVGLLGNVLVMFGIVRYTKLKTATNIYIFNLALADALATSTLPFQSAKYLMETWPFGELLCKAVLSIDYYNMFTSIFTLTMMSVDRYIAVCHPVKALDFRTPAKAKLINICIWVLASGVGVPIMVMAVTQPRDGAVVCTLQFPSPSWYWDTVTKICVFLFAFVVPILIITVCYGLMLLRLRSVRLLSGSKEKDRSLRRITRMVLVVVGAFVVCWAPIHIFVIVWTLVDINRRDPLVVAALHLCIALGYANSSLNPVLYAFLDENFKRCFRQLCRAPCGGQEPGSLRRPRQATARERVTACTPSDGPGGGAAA

[4] = target: Delta-type opioid receptor (Mus musculus, UniProt P32300); test: Agonist activity at delta opioid receptor in mouse vas deferens; type: functional, tissue-based; how it was run: as §2
Delta-type opioid receptor (Mus musculus, UniProt P32300), sequence (P32300 whole entry): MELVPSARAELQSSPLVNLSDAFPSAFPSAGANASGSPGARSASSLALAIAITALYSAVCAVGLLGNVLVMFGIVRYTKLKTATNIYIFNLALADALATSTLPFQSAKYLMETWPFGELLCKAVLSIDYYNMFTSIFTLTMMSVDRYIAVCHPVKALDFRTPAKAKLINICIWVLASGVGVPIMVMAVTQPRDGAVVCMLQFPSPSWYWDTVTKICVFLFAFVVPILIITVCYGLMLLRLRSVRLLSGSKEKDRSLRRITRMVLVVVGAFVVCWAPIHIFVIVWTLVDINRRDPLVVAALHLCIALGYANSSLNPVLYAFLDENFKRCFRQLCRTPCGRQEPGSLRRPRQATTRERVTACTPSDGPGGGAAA

[5] = target: Kappa-type opioid receptor (Cavia porcellus) (UniProt P41144); test: Displacement of [3H]U-69593 from kappa opioid receptor in guinea pig brain membrane at 10 uM; type: cell membranes
Kappa-type opioid receptor (Cavia porcellus), sequence (P41144 whole entry): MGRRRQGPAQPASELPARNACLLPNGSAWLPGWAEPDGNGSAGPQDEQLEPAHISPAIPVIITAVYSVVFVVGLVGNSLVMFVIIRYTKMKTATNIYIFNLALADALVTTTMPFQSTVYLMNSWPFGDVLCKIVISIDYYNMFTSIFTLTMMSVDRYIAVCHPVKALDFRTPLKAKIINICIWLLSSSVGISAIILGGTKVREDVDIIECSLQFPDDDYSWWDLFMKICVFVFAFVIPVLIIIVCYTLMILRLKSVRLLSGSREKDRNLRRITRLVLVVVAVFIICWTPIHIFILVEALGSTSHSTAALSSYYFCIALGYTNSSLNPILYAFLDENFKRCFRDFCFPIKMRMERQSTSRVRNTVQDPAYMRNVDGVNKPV
How it was run: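 Displacement of [³H]U69,593 from guinea pig brain membrane sites, with test concentrations up to 10 µM.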

Mus musculus [6] = test: Analgesic activity in C57 mouse at 2 mg/kg, iv after 5 mins by tail flick test; type: functional, organism-based; parameters: dose 2 mg/kg
How it was run: (§3)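 Male C57 mice (20–25 g) housed in groups of five on a 12 h light-dark cycle. Peptide in saline was injected into the tail vein (10 mL/kg total) and flushed with saline; controls received saline. Warm-water (55 °C) tail-flick test, three trials, 15 s cutoff. %MPE = (post − control)/(cutoff − control) × 100, read at baseline, 5, 15, 30, 60 and 120 min. One-way ANOVA at each time point.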

Mus musculus [7] = test: Analgesic activity in C57 mouse at 2 mg/kg, iv after 15 mins by tail flick test; type: functional, organism-based; parameters: dose 2 mg/kg; how it was run: as §3

Structure (SMILES)	IC50 (Mu-type opioid receptor [1]) [µM]	Ratio IC50 (Rattus norvegicus)	IC50 (Mu-type opioid receptor [2]) [µM]	IC50 [3] [µM]	IC50 [4] [µM]	Activity [5]	Activity (Mus musculus [6])	Activity (Mus musculus [7])
C[C@H](C(=O)N[C@H]1Cc2ccccc2CN(CC(N)=O)C1=O)N1Cc2cc(O)ccc2C[C@H](N)C1=O	20.8	1.17	3.64	17.8	30.3	inactive	–	–
C[C@H](C(=O)N[C@@H](Cc1ccccc1)C(=O)N(C)CC(N)=O)N(C)C(=O)[C@@H](N)Cc1ccc(O)cc1 (H-Y[dNMeA]F[Sar]-NH2)	28.1	3.96	22	7.1	79.7	inactive	Active	Active
